ChEMBL document CHEMBL3399971

Key:
[1] = Selectivity index, ratio of MNCC against mouse BV2 cells to IC50 for mGluR5 in mouse BV2 cells; format: functional, BV-2
[2] = Cytotoxicity against mouse BV2 cells by CytoTox96 non-radioactive cytotoxicity assay; format: cell-based, BV-2; conditions: for MNTC: BV2 cells, read-out: MNCC
In short: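 BV2 murine microglia in DMEM with 10% FBS, 37°C, 5% CO2. Compounds in 0.02% DMSO (final) added 1 h before LPS (50 ng/ml), 24 h co-incubation. Viability by CytoTox96 non-radioactive kit. Value is the highest concentration without obvious cytotoxicity.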

[3] = molecular target: Metabotropic glutamate receptor 5 (Mus musculus, UniProt Q3UVX5); assay: Positive allosteric modulator activity at mGluR5 in mouse BV2 cells assessed as inhibition of nitric oxide production pre-treated 1 hr before lipopolysaccharide stimulation and measured 24 hrs post lipopolysaccharide stimulation by Griess reagent assay; format: cell-based, BV-2
Sequence of Metabotropic glutamate receptor 5 (Q3UVX5 whole entry): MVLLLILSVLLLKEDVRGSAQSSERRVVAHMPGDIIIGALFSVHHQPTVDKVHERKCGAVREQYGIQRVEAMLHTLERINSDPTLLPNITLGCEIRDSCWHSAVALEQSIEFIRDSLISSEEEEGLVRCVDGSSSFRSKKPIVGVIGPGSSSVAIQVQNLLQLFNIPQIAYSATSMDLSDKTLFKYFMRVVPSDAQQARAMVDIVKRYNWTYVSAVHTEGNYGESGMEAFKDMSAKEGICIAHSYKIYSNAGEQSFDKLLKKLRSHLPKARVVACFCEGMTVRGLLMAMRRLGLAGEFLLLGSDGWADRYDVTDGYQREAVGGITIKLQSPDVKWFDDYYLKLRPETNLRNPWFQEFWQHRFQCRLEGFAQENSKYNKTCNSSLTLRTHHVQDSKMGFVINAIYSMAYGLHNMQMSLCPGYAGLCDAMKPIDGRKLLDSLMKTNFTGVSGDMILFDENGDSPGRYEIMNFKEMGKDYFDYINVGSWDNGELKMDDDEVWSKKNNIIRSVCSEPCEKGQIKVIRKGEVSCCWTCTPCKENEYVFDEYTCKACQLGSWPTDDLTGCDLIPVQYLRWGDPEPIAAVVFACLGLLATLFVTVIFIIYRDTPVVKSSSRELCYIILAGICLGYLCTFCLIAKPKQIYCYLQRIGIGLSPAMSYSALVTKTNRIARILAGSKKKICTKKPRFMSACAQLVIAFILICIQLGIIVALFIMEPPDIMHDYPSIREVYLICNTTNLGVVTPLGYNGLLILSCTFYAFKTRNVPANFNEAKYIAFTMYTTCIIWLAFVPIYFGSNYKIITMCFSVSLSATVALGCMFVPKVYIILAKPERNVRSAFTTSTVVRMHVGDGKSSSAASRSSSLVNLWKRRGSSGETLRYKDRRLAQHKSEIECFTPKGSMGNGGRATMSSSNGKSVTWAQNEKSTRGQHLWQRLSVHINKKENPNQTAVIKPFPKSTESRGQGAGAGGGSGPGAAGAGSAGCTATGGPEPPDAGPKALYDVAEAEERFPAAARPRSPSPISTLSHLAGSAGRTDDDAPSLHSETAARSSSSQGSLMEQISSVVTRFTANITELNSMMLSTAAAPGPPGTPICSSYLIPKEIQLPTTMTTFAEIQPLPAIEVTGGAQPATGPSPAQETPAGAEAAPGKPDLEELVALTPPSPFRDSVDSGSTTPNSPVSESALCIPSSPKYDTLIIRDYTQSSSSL
In short: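 BV2 microglia grown in DMEM plus 10% FBS at 37°C, 5% CO2. Pretreated 1 h with compound in 0.02% DMSO (final), then stimulated with LPS 50 ng/ml for 24 h. Read-out is supernatant nitrite by Griess reagent as a proxy for NO. IC50 is the mean of three independent experiments.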

| IC50 ([3]; read-out: IC50) | IC50 ([3]; bv-2) | SMILES | Selectivity Index [1] | MNTC [2] | MNCC ([2]; bv-2) |
| --- | --- | --- | --- | --- | --- |
| 15 µM |  | O=C(Nc1nc2ccccc2[nH]1)c1ccc(F)cc1 | 67.1 | 1 mM |  |
| 33 µM |  | O=C(Nc1nc2ccccc2[nH]1)c1ccc([N+](=O)[O-])cc1 | 9.2 | 0.3 mM |  |
| 36 µM |  | O=C(Nc1nc2ccccc2[nH]1)c1ccccc1F | 28 | 1 mM |  |
| 29 µM |  | O=C(Nc1nc2ccccc2[nH]1)c1cccc(Cl)c1 | 34.6 | 1 mM |  |
| 20 µM |  | CN(C)c1cccc(C(=O)Nc2nc3ccccc3[nH]2)c1 | 14.7 | 0.3 mM |  |
| 15 µM |  | O=C(Nc1nc2ccccc2[nH]1)C1CCC1 | 3.97 | 0.06 mM |  |
| 120 µM |  | COc1cccc(C(=O)Nc2nc3ccccc3[nH]2)c1 | 8.06 | 1 mM |  |
| 100 µM |  | COc1ccc(C(=O)Nc2nc3ccccc3[nH]2)cc1 | 10.1 | 1 mM |  |
| 29 µM |  | O=C(Nc1nc2ccccc2[nH]1)c1cccc([N+](=O)[O-])c1 |  | 1 mM |  |
| 160 µM |  | O=C(Nc1nc2ccccc2[nH]1)c1ccccc1 | 6.17 | 1 mM |  |
| 110 µM |  | O=C(Nc1nc2ccccc2[nH]1)c1ccccc1Cl | 2.67 | 0.3 mM |  |
| 88 µM |  | O=C(Nc1nc2ccccc2[nH]1)c1ccccc1C(F)(F)F | 11.3 | 1 mM |  |
|  | ND(Insoluble) | O=C(Nc1nc2ccccc2[nH]1)c1ccccn1 |  |  | ND(Insoluble) |
| 210 µM |  | CN(C(=O)c1cccc(Cl)c1)c1nc2ccccc2[nH]1 | 4.85 | 1 mM |  |
| 160 µM |  | O=C(Sc1nc2ccccc2[nH]1)c1cccc(Cl)c1 | 6.36 | 1 mM |  |
| 12 µM |  | O=C(Nc1nc2ccccc2[nH]1)c1cccc(C(F)(F)F)c1 | 17.2 | 0.2 mM |  |
| 59 µM |  | O=C(Nc1nc2ccccc2[nH]1)c1ccc(C(F)(F)F)cc1 | 16.9 | 1 mM |  |
|  |  | O=C(Nc1nc2ccccc2[nH]1)c1ccncc1 |  | 1 mM |  |
| 12 µM |  | O=C(Nc1nc2ccccc2[nH]1)c1cc(Cl)ccc1Cl | 8.33 | 0.1 mM |  |
| 34 µM |  | O=C(Nc1nc2ccccc2[nH]1)c1cc(C(F)(F)F)ccc1C(F)(F)F | 1.74 | 0.06 mM |  |
| 9.8 µM |  | O=C(Nc1nc2ccccc2[nH]1)c1ccc(Cl)c(Cl)c1 | 10.2 | 0.1 mM |  |
| 6.4 µM |  | O=C(Nc1nc2ccccc2[nH]1)c1cc(Cl)cc(Cl)c1 | 125 | 0.8 mM |  |
| 150 µM |  | COc1cc(C(=O)Nc2nc3ccccc3[nH]2)ccc1S(N)(=O)=O | 6.59 | 1 mM |  |
| 22 µM |  | O=C(/C=C/c1ccncc1)Nc1nc2ccccc2[nH]1 | 44.8 | 1 mM |  |
| 42 µM |  | O=C(Nc1nc2ccccc2[nH]1)C1CCCCC1 | 24.1 | 1 mM |  |
|  |  | Fc1cccc(/C=N/N=C/c2cccc(F)c2)c1 |  | 0.5 mM |  |
| 25 µM |  | O=C(Nc1nc2ccccc2[nH]1)c1ccc(Cl)cc1 | 40.4 | 1 mM |  |
